Results on 15 compounds are retold here after ChEMBL document CHEMBL1828506, “New fluorine-containing hydrazones active against MDR-tuberculosis” (Eur J Med Chem, 2011).

The test system of experiment [1] is Mycobacterium tuberculosis. Kind of experiment: Antimycobacterial activity against multidrug-resistant Mycobacterium tuberculosis A8 241 after 28 days by colony forming unit determination. In kind it is functional. As to conditions: A8 241, 672 h. The procedure, abridged: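 Compounds added to Sula liquid medium as DMSO solutions (DMSO at most 2%), incubated at 37 °C for 28 days. MIC is the lowest concentration giving visible growth inhibition. Activity was confirmed by CFU counts after subculture onto drug-free Löwenstein-Jensen solid medium.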

Experiment [2] in a line: Selectivity index, ratio of IC50 for human HepG2 cells to MIC for multidrug-resistant Mycobacterium tuberculosis A8 241. In kind it is functional.

In brackets after ≈: the same amount, converted by molar mass.

On to `O=C(N/N=C/Nc1ccc(C(=O)O)c(O)c1)c1ccc(C(F)(F)F)cc1`, for which, in experiment [1], the MIC is 0.5 mg/L (≈ 1.36 µM).
With `O=C(N/N=C/Nc1ccc(C(=O)O)c(O)c1)c1cccc(C(F)(F)F)c1`, in experiment [1], inhibition of growth (MIC) required 0.5 mg/L (≈ 1.36 µM).
Consider `O=C(N/N=C/Nc1ccc(C(=O)O)c(O)c1)c1ccc(F)cc1`, for which the minimal inhibitory concentration (MIC) in experiment [1] is 0.5 mg/L (≈ 1.58 µM).
As to `O=C(N/N=C/Nc1ccc(C(=O)O)c(O)c1)c1cccc(F)c1`, the “Selectivity Index” value in experiment [2] came out at 592.64. In experiment [1], this compound had an MIC of 0.5 mg/L (≈ 1.58 µM).
For `O=C(O)c1ccc(N/C=N/NC(=O)c2ccccc2F)cc1O`, in experiment [2], the “Selectivity Index” value turned out to be 767.77. Also, 0.5 mg/L (≈ 1.58 µM) was the least that counted as inhibitory in experiment [1] (MIC).
Taken in the same sequence, the figures for `O=C(N/N=C/N1CCN(c2cc3c(cc2F)c(=O)c(C(=O)O)cn3C2CC2)CC1)c1ccc(C(F)(F)F)cc1` were 378.41 and 0.5 mg/L (≈ 0.917 µM).
Regarding `O=C(N/N=C/N1CCN(c2cc3c(cc2F)c(=O)c(C(=O)O)cn3C2CC2)CC1)c1cccc(C(F)(F)F)c1`, in experiment [2], the “Selectivity Index” value was 351.15. In experiment [1], this compound had an MIC of 0.5 mg/L (≈ 0.917 µM).
The like results for `O=C(N/N=C/N1CCN(c2cc3c(cc2F)c(=O)c(C(=O)O)cn3C2CC2)CC1)c1ccc(F)cc1` were, in that order, 1268.58 and 0.5 mg/L (≈ 1.01 µM).
Consider `O=C(N/N=C/N1CCN(c2cc3c(cc2F)c(=O)c(C(=O)O)cn3C2CC2)CC1)c1cccc(F)c1`, for which the “Selectivity Index” value in experiment [2] worked out at 804.76. Besides, in experiment [1], the MIC came out at 0.5 mg/L (≈ 1.01 µM).
`CCn1cc(C(=O)O)c(=O)c2cc(F)c(N3CCN(/C=N/NC(=O)c4ccc(C(F)(F)F)cc4)CC3)cc21`: the “Selectivity Index” value in experiment [2] is 3.98. Further, the minimal inhibitory concentration (MIC) in experiment [1] is 5 mg/L (≈ 9.37 µM).
For the compound `CCn1cc(C(=O)O)c(=O)c2cc(F)c(N3CCN(/C=N/NC(=O)c4cccc(F)c4)CC3)cc21`, the “Selectivity Index” value in experiment [2] worked out at 38. The same compound yielded an MIC in experiment [1] of 5 mg/L (≈ 10.3 µM).
Regarding `Nc1ccc(C(=O)O)c(O)c1` [AMINOSALICYLIC ACID], in experiment [1], the lowest concentration to inhibit growth (MIC) was 0.25 mg/L (≈ 1.63 µM).
Regarding `O=C(O)c1cn(C2CC2)c2cc(N3CCNCC3)c(F)cc2c1=O` [CIPROFLOXACIN], the “Selectivity Index” value in experiment [2] is 110.37. Besides, in experiment [1], 1.5 mg/L (≈ 4.53 µM) was the least that counted as inhibitory (MIC).
`NNC(=O)c1ccncc1` [ISONIAZID] returned an MIC in experiment [1] of 1 mg/L (≈ 7.29 µM).
For `CCn1cc(C(=O)O)c(=O)c2cc(F)c(N3CCNCC3)cc21` [NORFLOXACIN], in experiment [2], the “Selectivity Index” value is 15.87. This compound also displayed an MIC in experiment [1] of 10 mg/L (≈ 31.3 µM).
